GC-A act: GC-A (human) enzyme activation; AID 1671463; activation, % at 10 µM; HEK293 GC-A cells, cGMP TR-FRET, EC30 ANP; 0% at EC30 ANP, 100% saturating ANP; hit rate 0.14% among 370,000; in the data active = activation above about 40%
Xi reactivation: X-chromosome reactivation activator; XiGFP mouse fibroblasts, % GFP-positive cells imaging, 3 d; cells co-treated with 5-aza-dC sensitizer; scaled so ellipticine positive control = 100%; activation, % at 7.58 µM; hit rate 0.055% among 360,000;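 active = mean normalized replicate activation at least 10% and every replicate at or above 10%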;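 note: 0% = median of on-plate neutral control wells and 100% = ellipticine 6 µM median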
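System: 68-5-11 XiGFP fibroblast line; Timing: 3 days compound exposure; Compound dosing: one concentration, pinned; Benchmarks: positive control ellipticine, 6 µM final; Buffer or medium: DMEM containing 5-aza-dC.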
Glyco luc inh: blocks N-linked glycosylation in D54 reporter cells; D54 ERlucT glycosylation luciferase reporter, 24 h; percent of 100 nM tunicamycin response; reporter increase, % at 12.5 µM; hit rate 0.23% among 360,000; AID 588692;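 active = mean luciferase reporter signal, scaled so untreated is 0 and the glycosylation-blocking control 100, at or above a set limit in every replicate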;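 note: luciferase carries N-glycosylation sites so blocking glycosylation raises the light; 0% = median of neutral control wells and 100% = median of 100 nM tunicamycin wells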
GC-B act: GC-B (human) receptor activation. P20594. HEK293-GC-B cells, CNP EC30, cGMP TR-FRET; 0% at EC30 CNP, 100% saturating CNP. activation, % at 10 µM. hit rate 0.11% among 370,000. AID 1920062;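 active = activation at 10 µM reaching about 35% in either raw or pattern-adjusted values, limit read from the data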
Vif inh: HIV Vif inhibition; hit rate 0.35% among 340,000; inhibition, % at 7.49 µM; HEK293T cells, Vif self-association by quenched fluorescence, imaging, 24 h; in the data active = inhibition above about 50%, passing the limit was not always enough
CaV13 FRET inh: Disruptors of the CACNA1D IQ motif to Ca2+-dependent inactivation inhibitor domain association, primary screening, Förster resonance energy transfer in intact living …. HEK cells, CFP/YFP FRET ICDI-IQ, plate reader, 10 min; percent FRET-ratio fall versus neutral wells. inhibition, % at 12.3 µM. hit rate 0.098% among 340,000;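 active = mean replicate inhibition of at least 30% and at least 1% of replicates passing that level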;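 note: 0% = median of the neutral control wells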
* hit, by the source's call; . = no result given; + = active, no number. Only some compounds are listed: those with a hit (about 0.7% of all), similar ones and a draw of the others.

SMILES | GC-A act | Xi reactivation | Glyco luc inh | GC-B act | Vif inh | CaV13 FRET inh
COc1ccc(C(=O)Nc2ccc3ccccc3n2)c(OC)c1OC | 5 | 0 | -19 | -1 | -12 | -12
CCNC(=S)Nc1ccc(N2CCCCC2)cc1 | 0 | 0 | 1 | 3 | -13 | -6
CO[C@@H]1CN(C)C(=O)c2cc(NC(=O)CC(F)(F)F)ccc2OC[C@H](C)N(C(=O)c2ccccc2F)C[C@H]1C | . | 1 | . | . | . | .
C[C@H]1CN([C@@H](C)CO)S(=O)(=O)c2ccc(C3=CCCC3)cc2O[C@@H]1CN(C)C(=O)c1cnccn1 | . | 0 | . | . | . | .
CN(C)CCNC(=S)Nc1ccccc1Cl | 0 | 0 | 1 | 1 | 65* | -5
COc1ccc2c(c1OC)c(=O)n1c3ccc(OC(C)C(=O)NCCN4CCOCC4)cc3c3ccnc2c31 (stereo not drawn) | 22 | . | 13 | 14 | -9 | .
CN(C)C(CNC(=O)CSc1nc2sc3c(c2c(=O)n1C)CCCC3)c1ccccc1 (stereo not drawn) | -8 | 0 | 33* | -6 | -2 | -6
CN1CCCC(n2nc(Cc3ccc(Cl)cc3)c3ccccc3c2=O)CC1 (stereo not drawn) | -15 | 0 | 1 | 118* | 1 | -6
Cc1cccc(OCc2nnc(SCC(=O)OC3CCCCC3)o2)c1 | 60* | . | -1 | -2 | -6 | -5
Cc1ccccc1/C=N/N=C1/NC(=O)CCS1 | 20 | 0 | 2 | -2 | -1 | -18
COc1ccc(CNC(=O)c2ccc[nH]2)cc1 | 4 | 0 | -1 | -4 | 60* | -5
C[C@H](CO)N1C[C@H](C)[C@H](CN(C)S(=O)(=O)c2ccc(F)cc2)Oc2ccc(NC(=O)CCC(F)(F)F)cc2C1=O | . | 0 | . | . | . | .
COc1ccccc1OCC(=O)Nc1ccc(S(=O)(=O)N2CCCC2)cc1 | -3 | 0 | -2 | 2 | 76* | -3
COc1ccc(C(=O)Nc2cc(OC)c(NC(=O)Nc3ccccc3)cc2OC)cc1 | 2 | 0 | -2 | 1 | 73* | -4
C[C@@H]1CN([C@H](C)CO)S(=O)(=O)c2ccc(-c3cccnc3)cc2O[C@@H]1CN(C)C(=O)C1CC1 | . | 0 | . | . | . | .
CC(C)(C)C1CCc2sc(-c3nnc(CCl)o3)cc2C1 (stereo not drawn) | 6 | 0 | 0 | -5 | -3 | 3
C[C@@H]1CN([C@H](C)CO)C(=O)c2cccc(NC(=O)c3cnccn3)c2O[C@@H]1CN(C)S(=O)(=O)c1ccccc1 | . | 0 | . | . | . | .
COc1cc(N2CCCC2)c(OC)cc1/C=C1/NC(=S)NC1=O | -30 | 71* | -1 | -6 | . | -15
COc1ccc(OC)c(/C=C2\NC(=O)NC2=O)c1 | 3 | 0 | -6 | -1 | -13 | -17
O=C(Nc1ccc2c(c1)[C@H]1C[C@H](CC(=O)N3CCc4ccccc4C3)O[C@@H](CO)[C@H]1O2)Nc1ccccc1F | . | 0 | . | . | . | .
CNC[C@H]1Oc2ccc(NC(=O)CCN3CCOCC3)cc2CC(=O)N([C@@H](C)CO)C[C@@H]1C | . | 0 | . | . | . | .
CS(=O)(=O)c1nc(-c2ccc(F)cc2)cc(C(F)(F)F)n1 | 72* | 0 | -22 | 13 | 0 | -27
Cc1cc(=O)oc2cc(OCc3cc4c(cc3Cl)OCO4)ccc12 | -6 | . | 2 | -10 | 40* | -6
COCCCn1c(=N)c(C(N)=S)cc2c(=O)n3cccc(C)c3nc21 | 15 | 0 | 4 | -2 | -12 | 14
Cc1cc(NS(=O)(=O)c2ccc(NC(=O)c3ccc(Cl)cc3Cl)cc2)no1 | 2 | 0 | 1 | 3 | 55* | -3
SMILES | GC-A act | Xi reactivation | Glyco luc inh | GC-B act | Vif inh | CaV13 FRET inh
O=C1CCS/C(=N\N=C\c2ccc(Cl)cc2Cl)N1 | 56* | 0 | 1 | -5 | -2 | -5
O=c1[nH]c(=O)n([C@H]2C[C@H](O)[C@@H](CO)O2)cc1Br | 1 | . | 48* | 1 | 4 | .
C[C@@H]1CN([C@H](C)CO)S(=O)(=O)c2ccc(C3=CCCC3)cc2O[C@@H]1CN(C)Cc1ccccc1F | . | 0 | . | . | . | .
CC(C)CC#Cc1ccc2c(c1)O[C@H](CN(C)C(=O)c1cccc(F)c1)[C@@H](C)CN([C@@H](C)CO)S2(=O)=O | . | 0 | . | . | . | .
CN(CC(=O)NCCc1ccc(S(N)(=O)=O)cc1)S(=O)(=O)c1ccc(Br)s1 | 4 | 0 | -1 | -5 | 62* | -4
CN(C)S(=O)(=O)c1ccc(N2CCCC2)c(C(=O)Nc2nc(-c3ccc(F)cc3)cs2)c1 | 8 | 0 | 20 | 17 | 1 | -20
Nc1ncnc2c1ncn2[C@@H]1O[C@H](COP(=O)(O)O)[C@@H](O)[C@H]1O | 0 | 0 | 1 | -2 | 106* | -5
CCCCCCn1c(N(CC)CC)nc2c1c(=O)[nH]c(=O)n2C | -3 | . | -2 | 1 | 52* | -5
COc1cccc(CNc2ncnc3ccc(-c4c(C)noc4C)cc23)c1 | 51* | 0 | 9 | 56* | -3 | -6
CC#CC[N+](C)(C)CCCCCCCCCC | 4 | 0 | 3 | -1 | 1 | -4
CCOc1cc(/C=C2/C(=O)ON=C2C)ccc1OCc1ccccc1F | 43* | . | 4 | 40* | 0 | -8
Cc1ccc2nc(SCC(=O)Nc3ccc4sc(C)nc4c3)c(C#N)cc2c1 | 8 | . | 33* | 4 | -2 | -6
CCCCOc1ncnc2c1[nH]c1ccccc12 | 6 | . | -1 | 1 | 88* | -5
CNC[C@@H]1Oc2ccc(NC(=O)CCN3CCOCC3)cc2C(=O)N([C@@H](C)CO)C[C@H]1C | . | -1 | . | . | . | .
O=S(=O)([N-]c1nc2ccccc2nc1-n1cc[n+](Cc2ccccc2)c1)c1ccc(Cl)cc1 | 3 | 0 | 47* | 1 | 3 | -18
Cc1cnc(NC(=O)C2CC(=O)N(c3ccc4c(c3)OCCO4)C2)s1 (stereo not drawn) | 1 | 0 | 3 | -2 | -1 | -9
C[C@H]1CN([C@@H](C)CO)C(=O)c2ccccc2-c2ccccc2CO[C@@H]1CN(C)S(=O)(=O)c1ccccc1 | . | 0 | . | . | . | .
COc1ccc(S(=O)(=O)N2CCCCCC2)cc1NC(=O)CN(C)Cc1ccc2c(c1)OCO2 | 41* | 1 | -7 | 61* | -32 | -5
CCOc1cc(C(=S)N2CCOCC2)ccc1OC | 0 | . | -1 | -1 | 66* | -5
CCCNC(=O)N(C)C[C@@H]1Oc2cc(C#CC3CC3)ccc2S(=O)(=O)N([C@@H](C)CO)C[C@H]1C | . | 0 | . | . | . | .
C[C@@H]1CN([C@@H](C)CO)C(=O)c2cc(C#CCC3CCCC3)cnc2O[C@@H]1CN(C)C(=O)CN(C)C | . | 0 | . | . | . | .
Cc1cc(C)c(OCC(=O)Nc2ccc3c(c2)OCO3)cc1C | 1 | . | -2 | -4 | 67* | -4
